The source made the active and inactive calls. The calls are words filed in the database; no cut-off is given here. Where a SMILES comes first, the peptide text is derived from it.
How the values were obtained:
LLC-MK2 = experiment: Cytotoxicity against rhesus monkey LLC-MK2 cells at 9 uM after 3 days by MTT assay; assay type: cell-based, Macaca mulatta; conditions: llc-mk2, 72 h
In short: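 Serial peptide dilutions in hMPV infection medium applied to LLC-MK2 cells for 3 days. MTT (1 mg/ml) added for 2 h at 37°C, dye solubilized in acidic isopropanol, absorbance read at 570. Absorbance below that of control cells taken as cytotoxicity.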

Human metapneumovirus = experiment: Antiviral activity against hMPV C-85473 infected in rhesus monkey LLC-MK2 cells after 3 days by RT-PCR; assay type: functional, organism-based; conditions: C-85473, LLC-MK2, 72 h
In short: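 Twofold serial dilutions of peptide mixed with 107 TCID50 virus in infection medium (Opti-MEM with 2 µg/ml trypsin) and added to LLC-MK2 cells. After 2 h, medium replaced with fresh medium containing the same peptide dilutions. Supernatants collected on day 3 and N gene quantified by real-time RT-PCR (TaqMan). IC50 from triplicate experiments.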

Mus musculus [1] = organism: Mus musculus; experiment: Effect on airway obstruction in hMPV infected BALB/c mouse assessed as decrease in enhanced pause treated simultaneously with viral challenge
Mus musculus [2] = organism: Mus musculus; experiment: Effect on pulmonary inflammation in BALB/c mouse lung assessed as change in peribronchiolar inflammation after 5 days by histopathological analysis; assay type: functional, organism-based
In short: (§1)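 Female BALB/c mice, 4-6 weeks old, received intranasal hMPV C-85473 (2 x 106 TCID50/ml, 70 µl) or PBS, with or without 7 µM synthetic peptide by the same route. Six lungs/group taken on day 5, fixed in 10% buffered formalin, paraffin-embedded, cut at 5 µm, stained with H&E. Each inflammation type scored on a 0-4 scale.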

Mus musculus [3] = organism: Mus musculus; experiment: Effect on pulmonary inflammation in BALB/c mouse lung assessed as change in perivascular inflammation after 5 days by histopathological analysis; assay type: functional, organism-based; in short: as §1

Row | Compound | Activity (LLC-MK2) | IC50 (Human metapneumovirus) [µM] | Activity (Mus musculus [1]) | Activity (Mus musculus [2]) | Activity (Mus musculus [3])
1 | CC[C@H](C)[C@H](NC(=O)[C@H](C)NC(=O)[C@@H](NC(=O)[C@@H](NC(=O)[C@H](CCC(=O)O)NC(=O)[C@H](CO)NC(=O)[C@H](CCC(=O)O)NC(=O)[C@@H](N)CC(C)C)C(C)C)[C@@H](C)O)C(=O)N[C@@H](CCCCN)C(=O)N[C@@H](CC(N)=O)C(=O)N[C@@H](C)C(=O)N[C@@H](CC(C)C)C(=O)N[C@@H](CCCCN)C(=O)N[C@@H](CCCCN)C(=O)N[C@H](C(=O)N[C@@H](CC(N)=O)C(=O)N[C@@H](CCC(=O)O)C(=O)N[C@@H](C)C(=O)N[C@H](C(=O)N[C@@H](CO)C(=O)N[C@H](C(=O)N[C@@H](CC(C)C)C(=O)NCC(=O)N[C@@H](CC(N)=O)C(=O)NCC(=O)N[C@H](C(=O)N[C@@H](CCCNC(=N)N)C(=O)N[C@H](C(=O)N[C@@H](CC(C)C)C(=O)N[C@@H](C)C(=O)N[C@H](C(=O)N[C@@H](C)C(=O)N[C@H](C(=O)N[C@@H](CCCNC(=N)N)C(=O)N[C@@H](CCC(=O)O)C(=O)O)C(C)C)[C@@H](C)O)C(C)C)C(C)C)[C@@H](C)O)C(C)C)[C@@H](C)O (H-LESEVTAIKNALKKTNEAVSTLGNGVRVLATAVRE-OH) | Not Active | 3.24 | – | – | –
2 | CC[C@H](C)[C@H](NC(=O)[C@H](CCCNC(=N)N)NC(=O)[C@H](CC(N)=O)NC(=O)[C@H](CO)NC(=O)[C@H](CCC(N)=O)NC(=O)[C@H](CC(=O)O)NC(=O)[C@@H](NC(=O)[C@H](CC(C)C)NC(=O)[C@H](C)NC(=O)[C@H](CCC(N)=O)NC(=O)[C@H](CO)NC(=O)[C@H](CC(N)=O)NC(=O)[C@H](CCC(=O)O)NC(=O)[C@@H](NC(=O)[C@H](CO)NC(=O)[C@H](CCC(=O)O)NC(=O)[C@H](Cc1ccccc1)NC(=O)[C@@H](NC(=O)[C@H](CCC(N)=O)NC(=O)[C@H](CC(=O)O)NC(=O)[C@H](CC(C)C)NC(=O)[C@H](C)NC(=O)[C@@H](NC(=O)[C@@H](N)CC(N)=O)C(C)C)C(C)C)[C@@H](C)CC)C(C)C)C(=O)N[C@@H](CC(C)C)C(=O)N[C@@H](CO)C(=O)N[C@@H](CO)C(=O)N[C@@H](C)C(=O)O (H-NVALDQVFESIENSQALVDQSNRILSSA-OH) | Not Active | > 9 | inactive | inactive | inactive
3 | CC[C@H](C)[C@H](NC(=O)[C@H](CCCNC(=N)N)NC(=O)[C@H](CC(N)=O)NC(=O)[C@H](CO)NC(=O)[C@H](CCC(N)=O)NC(=O)[C@H](CC(=O)O)NC(=O)[C@@H](NC(=O)[C@H](CC(C)C)NC(=O)[C@H](C)NC(=O)[C@H](CCC(N)=O)NC(=O)[C@H](CO)NC(=O)[C@H](CC(N)=O)NC(=O)[C@H](CCC(=O)O)NC(=O)[C@@H](NC(=O)[C@H](CO)NC(=O)[C@H](CCC(=O)O)NC(=O)[C@H](Cc1ccccc1)NC(=O)[C@@H](NC(=O)[C@H](CCC(N)=O)NC(=O)[C@H](CC(=O)O)NC(=O)[C@H](CC(C)C)NC(=O)[C@H](C)NC(=O)[C@@H](NC(=O)[C@H](CC(N)=O)NC(=O)[C@@H](N)Cc1ccccc1)C(C)C)C(C)C)[C@@H](C)CC)C(C)C)C(=O)N[C@@H](CC(C)C)C(=O)N[C@@H](CO)C(=O)N[C@@H](CO)C(=O)N[C@@H](C)C(=O)N[C@@H](CCC(=O)O)C(=O)N[C@@H](CCCCN)C(=O)NCC(=O)N[C@@H](CC(N)=O)C(=O)N[C@H](C(=O)NCC(=O)O)[C@@H](C)O (H-FNVALDQVFESIENSQALVDQSNRILSSAEKGNTG-OH) | Not Active | 1.52 | – | – | –
4 | CC[C@H](C)[C@H](NC(=O)[C@H](CCCNC(=N)N)NC(=O)[C@H](CC(N)=O)NC(=O)[C@H](CO)NC(=O)[C@H](CCC(N)=O)NC(=O)[C@H](CC(=O)O)NC(=O)[C@@H](NC(=O)[C@H](CC(C)C)NC(=O)[C@H](C)NC(=O)[C@H](CCC(N)=O)NC(=O)[C@H](CO)NC(=O)[C@H](CC(N)=O)NC(=O)[C@H](CCC(=O)O)NC(=O)[C@@H](NC(=O)[C@H](CO)NC(=O)[C@H](CCC(=O)O)NC(=O)[C@H](Cc1ccccc1)NC(=O)[C@@H](NC(=O)[C@H](CCC(N)=O)NC(=O)[C@H](CC(=O)O)NC(=O)[C@H](CC(C)C)NC(=O)[C@H](C)NC(=O)[C@@H](NC(=O)[C@H](CC(N)=O)NC(=O)[C@@H](N)Cc1ccccc1)C(C)C)C(C)C)[C@@H](C)CC)C(C)C)C(=O)N[C@@H](CC(C)C)C(=O)N[C@@H](CO)C(=O)N[C@@H](CO)C(=O)N[C@@H](C)C(=O)N[C@@H](CCC(=O)O)C(=O)O (H-FNVALDQVFESIENSQALVDQSNRILSSAE-OH) | Not Active | > 9 | – | – | –
5 | CC[C@H](C)[C@H](NC(=O)[C@H](CCCNC(=N)N)NC(=O)[C@H](CC(N)=O)NC(=O)[C@H](CO)NC(=O)[C@H](CCC(N)=O)NC(=O)[C@H](CC(=O)O)NC(=O)[C@@H](NC(=O)[C@H](CC(C)C)NC(=O)[C@H](C)NC(=O)[C@H](CCC(N)=O)NC(=O)[C@H](CO)NC(=O)[C@H](CC(N)=O)NC(=O)[C@H](CCC(=O)O)NC(=O)[C@@H](NC(=O)[C@H](CO)NC(=O)[C@H](CCC(=O)O)NC(=O)[C@H](Cc1ccccc1)NC(=O)[C@@H](NC(=O)[C@H](CCC(N)=O)NC(=O)[C@H](CC(=O)O)NC(=O)[C@H](CC(C)C)NC(=O)[C@H](C)NC(=O)[C@@H](NC(=O)[C@H](CC(N)=O)NC(=O)[C@H](Cc1ccccc1)NC(=O)[C@H](CCC(N)=O)NC(=O)[C@H](CC(=O)O)NC(=O)[C@H](CCC(=O)O)NC(=O)[C@@H]1CCCN1)C(C)C)C(C)C)[C@@H](C)CC)C(C)C)C(=O)N[C@@H](CC(C)C)C(=O)N[C@@H](CO)C(=O)N[C@@H](CO)C(=O)N[C@@H](C)C(=O)N[C@@H](CCC(=O)O)C(=O)N[C@@H](CCCCN)C(=O)NCC(=O)N[C@@H](CC(N)=O)C(=O)N[C@H](C(=O)NCC(=O)O)[C@@H](C)O (H-PEDQFNVALDQVFESIENSQALVDQSNRILSSAEKGNTG-OH) | Not Active | 3.31 | – | – | –
6 | CC[C@H](C)[C@H](NC(=O)[C@H](CCCNC(=N)N)NC(=O)[C@H](CC(N)=O)NC(=O)[C@H](CO)NC(=O)[C@H](CCC(N)=O)NC(=O)[C@H](CC(=O)O)NC(=O)[C@@H](NC(=O)[C@H](CC(C)C)NC(=O)[C@H](C)NC(=O)[C@H](CCC(N)=O)NC(=O)[C@H](CO)NC(=O)[C@H](CC(N)=O)NC(=O)[C@H](CCC(=O)O)NC(=O)[C@@H](NC(=O)[C@H](CO)NC(=O)[C@H](CCC(=O)O)NC(=O)[C@H](Cc1ccccc1)NC(=O)[C@@H](NC(=O)[C@H](CCC(N)=O)NC(=O)[C@H](CC(=O)O)NC(=O)[C@H](CC(C)C)NC(=O)[C@H](C)NC(=O)[C@@H](NC(=O)[C@H](CC(N)=O)NC(=O)[C@@H](N)Cc1ccccc1)C(C)C)C(C)C)[C@@H](C)CC)C(C)C)C(=O)N[C@@H](CC(C)C)C(=O)N[C@@H](CO)C(=O)N[C@@H](CO)C(=O)N[C@@H](C)C(=O)N[C@@H](CCC(=O)O)C(=O)N[C@@H](CCCCN)C(=O)NCC(=O)N[C@@H](CC(N)=O)C(=O)O (H-FNVALDQVFESIENSQALVDQSNRILSSAEKGN-OH) | Not Active | > 9 | – | – | –
